Data taken from ChEMBL document CHEMBL3091445, “The 3,7-diazabicyclo[3.3.1]nonane scaffold for subtype selective nicotinic acetylcholine receptor ligands. Part 2: carboxamide derivatives with different spacer motifs” (Bioorg Med Chem, 2013).
The source made the active and inactive calls. No cut-off for these calls is given here.

Tests used:
[1] = Displacement of [3H]epibatidine from calf adrenal alpha3beta4 nAChR after 90 mins by liquid scintillation counting analysis; parameters: species or system Bos taurus
[2] = biological target: Neuronal acetylcholine receptor subunit alpha-7 (Rattus norvegicus, UniProt Q05941); assay: Displacement of [3H]methyllycaconitine from Sprague-Dawley rat brain alpha7 nAChR after 120 mins by liquid scintillation counting analysis; assay type: tissue-based
Neuronal acetylcholine receptor subunit alpha-7, sequence (Q05941 whole entry): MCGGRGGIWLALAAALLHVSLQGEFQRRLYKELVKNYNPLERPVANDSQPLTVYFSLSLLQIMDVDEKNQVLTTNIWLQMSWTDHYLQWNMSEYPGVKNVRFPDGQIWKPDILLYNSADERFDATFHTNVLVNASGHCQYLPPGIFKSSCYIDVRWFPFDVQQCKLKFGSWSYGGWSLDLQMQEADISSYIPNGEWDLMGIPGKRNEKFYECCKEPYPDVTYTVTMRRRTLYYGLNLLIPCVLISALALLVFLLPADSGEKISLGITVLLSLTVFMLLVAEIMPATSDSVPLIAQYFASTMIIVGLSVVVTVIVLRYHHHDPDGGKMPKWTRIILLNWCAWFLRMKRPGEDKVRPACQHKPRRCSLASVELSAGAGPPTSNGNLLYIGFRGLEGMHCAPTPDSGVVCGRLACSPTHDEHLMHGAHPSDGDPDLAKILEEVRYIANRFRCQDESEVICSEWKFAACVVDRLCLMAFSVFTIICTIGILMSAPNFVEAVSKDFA
Method in brief: (§1)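 Radioligand competition binding gave Ki values, reported as mean ± SEM from 2–10 independent experiments.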

[3] = Displacement of [3H]epibatidine from Torpedo californica electroplax (alpha1)2beta1gammadelta nAChR after 90 mins by liquid scintillation counting analysis; parameters: species or system Tetronarce californica
[4] = biological target: Neuronal acetylcholine receptor; alpha4/beta2 (Rattus norvegicus, UniProt P09483+P12390); assay: Displacement of [3H]epibatidine from Sprague-Dawley rat brain alpha4beta2 nAChR after 90 mins by liquid scintillation counting analysis; method in brief: as §1
Neuronal acetylcholine receptor; alpha4/beta2, sequence (P09483 whole entry): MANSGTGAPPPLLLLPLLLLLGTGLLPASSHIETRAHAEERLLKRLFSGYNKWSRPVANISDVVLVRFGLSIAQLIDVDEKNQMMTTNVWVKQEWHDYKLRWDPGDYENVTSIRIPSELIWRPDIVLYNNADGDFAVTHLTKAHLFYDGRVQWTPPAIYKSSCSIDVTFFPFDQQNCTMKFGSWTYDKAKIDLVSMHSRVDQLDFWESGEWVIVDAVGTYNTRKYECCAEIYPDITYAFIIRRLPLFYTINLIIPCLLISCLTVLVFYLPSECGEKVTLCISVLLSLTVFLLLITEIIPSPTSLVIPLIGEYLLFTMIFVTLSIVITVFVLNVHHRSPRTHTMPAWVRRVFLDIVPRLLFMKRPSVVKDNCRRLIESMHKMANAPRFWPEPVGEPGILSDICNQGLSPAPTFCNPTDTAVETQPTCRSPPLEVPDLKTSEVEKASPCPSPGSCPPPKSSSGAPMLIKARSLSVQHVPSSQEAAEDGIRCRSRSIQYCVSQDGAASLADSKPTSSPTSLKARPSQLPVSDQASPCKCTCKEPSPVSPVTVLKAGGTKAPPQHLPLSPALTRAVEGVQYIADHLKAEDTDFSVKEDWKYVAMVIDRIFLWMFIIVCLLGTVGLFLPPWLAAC
Neuronal acetylcholine receptor; alpha4/beta2, sequence (P12390 whole entry): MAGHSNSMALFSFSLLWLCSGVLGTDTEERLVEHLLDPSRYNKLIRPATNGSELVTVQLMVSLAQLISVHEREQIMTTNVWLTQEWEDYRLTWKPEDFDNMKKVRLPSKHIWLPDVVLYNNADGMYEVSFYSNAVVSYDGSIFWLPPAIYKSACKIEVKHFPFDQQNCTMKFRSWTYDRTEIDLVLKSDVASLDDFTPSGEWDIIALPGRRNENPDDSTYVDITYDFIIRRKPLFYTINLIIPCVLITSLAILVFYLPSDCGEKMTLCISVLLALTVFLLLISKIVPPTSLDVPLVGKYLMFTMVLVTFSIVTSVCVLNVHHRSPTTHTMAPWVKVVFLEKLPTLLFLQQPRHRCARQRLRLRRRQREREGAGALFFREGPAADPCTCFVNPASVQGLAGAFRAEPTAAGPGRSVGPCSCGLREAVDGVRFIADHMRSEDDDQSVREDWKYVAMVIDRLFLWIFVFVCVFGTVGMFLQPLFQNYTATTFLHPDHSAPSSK

[5] = biological target: T1, Nicotinic acetylcholine receptor alpha1/beta1/epsilon/delta (Mus musculus) (UniProt P04756+P09690+P02716+P20782); assay: Antagonist activity at mouse muscle alpha1beta1epsilondelta nAChR expressed in Xenopus oocytes assessed as inhibition of acetylcholine-induced effect at 1 uM incubated for 8 secs followed by compound washout measured after 241 secs by two-electrode voltage clamp technique; assay type: cell-based
[6] = biological target: T2, Neuronal acetylcholine receptor; alpha3/beta4 (Homo sapiens) (UniProt P30926+P32297); assay: Agonist activity at human alpha3beta4 nAChR expressed in Xenopus oocytes at 10 uM incubated for 8 secs followed by compound washout measured after 241 secs by two-electrode voltage clamp technique; assay type: cell-based
[7] = biological target: T1, Nicotinic acetylcholine receptor alpha1/beta1/epsilon/delta (Mus musculus); assay: Agonist activity at mouse muscle alpha1beta1epsilondelta nAChR expressed in Xenopus oocytes at 10 uM incubated for 8 secs followed by compound washout measured after 241 secs by two-electrode voltage clamp technique; assay type: cell-based
[8] = biological target: T2, Neuronal acetylcholine receptor; alpha3/beta4 (Homo sapiens); assay: Agonist activity at human alpha3beta4 nAChR expressed in Xenopus oocytes at 1 uM incubated for 8 secs followed by compound washout measured after 241 secs by two-electrode voltage clamp technique; assay type: cell-based
[9] = biological target: Neuronal acetylcholine receptor subunit alpha-7 (Homo sapiens) (UniProt P36544); assay: Antagonist activity at human alpha7 nAChR expressed in Xenopus oocytes assessed as inhibition of acetylcholine-induced effect at 1 uM incubated for 12 secs followed by compound washout measured after 181 secs by two-electrode voltage clamp technique; assay type: cell-based
Neuronal acetylcholine receptor subunit alpha-7 (Homo sapiens), sequence (P36544 whole entry): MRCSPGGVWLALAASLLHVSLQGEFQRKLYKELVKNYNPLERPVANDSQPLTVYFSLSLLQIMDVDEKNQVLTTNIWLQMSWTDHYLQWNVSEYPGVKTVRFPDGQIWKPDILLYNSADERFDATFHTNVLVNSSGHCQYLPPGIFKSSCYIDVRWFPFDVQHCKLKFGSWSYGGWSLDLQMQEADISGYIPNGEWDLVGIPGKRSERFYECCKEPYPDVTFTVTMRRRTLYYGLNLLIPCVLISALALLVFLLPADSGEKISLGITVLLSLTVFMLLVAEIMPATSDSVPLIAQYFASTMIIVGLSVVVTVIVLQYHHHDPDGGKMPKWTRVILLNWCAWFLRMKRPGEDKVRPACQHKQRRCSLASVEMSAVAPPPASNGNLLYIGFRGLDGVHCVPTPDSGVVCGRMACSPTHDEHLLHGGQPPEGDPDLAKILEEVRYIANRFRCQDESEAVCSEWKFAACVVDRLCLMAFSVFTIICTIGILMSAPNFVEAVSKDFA

[10] = biological target: T2, Neuronal acetylcholine receptor; alpha3/beta4 (Homo sapiens); assay: Antagonist activity at human alpha3beta4 nAChR expressed in Xenopus oocytes at 1 uM incubated for 8 secs followed by compound washout measured after 241 secs by two-electrode voltage clamp technique; assay type: cell-based
[11] = biological target: T3, Neuronal acetylcholine receptor; alpha4/beta2 (Homo sapiens) (UniProt P17787+P43681); assay: Partial agonist activity at human alpha4beta2 nAChR expressed in Xenopus oocytes at 1 uM incubated for 8 secs followed by compound washout measured after 241 secs by two-electrode voltage clamp technique; assay type: cell-based
[12] = biological target: T1, Nicotinic acetylcholine receptor alpha1/beta1/epsilon/delta (Mus musculus); assay: Agonist activity at mouse muscle alpha1beta1epsilondelta nAChR expressed in Xenopus oocytes at 1 uM incubated for 8 secs followed by compound washout measured after 241 secs by two-electrode voltage clamp technique; assay type: cell-based
[13] = biological target: T3, Neuronal acetylcholine receptor; alpha4/beta2 (Homo sapiens); assay: Partial agonist activity at human alpha4beta2 nAChR expressed in Xenopus oocytes at 10 uM incubated for 8 secs followed by compound washout measured after 241 secs by two-electrode voltage clamp technique; assay type: cell-based
[14] = biological target: Neuronal acetylcholine receptor subunit alpha-7 (Homo sapiens) (UniProt P36544); assay: Agonist activity at human alpha7 nAChR expressed in Xenopus oocytes at 1 uM incubated for 12 secs followed by compound washout measured after 181 secs by two-electrode voltage clamp technique; assay type: cell-based

Structure (SMILES) | Ki [1] [µM] | Ki [2] [µM] | Ki [3] [µM] | Ki [4] [µM] | inhibition [5] | Activity [6] | Activity [7] | Activity [8] | inhibition [9] | Activity [10] | Activity [11] | Activity [12] | Activity [13] | Activity [14]
Cc1ccc(C#CC(=O)N2C[C@@H]3CNC[C@@H](C3)C2)cc1 | > 1 | > 1 | > 5 | 0.0109 | – | – | – | – | – | – | – | – | – | –
O=C(/C=C/c1ccccc1)N1C[C@@H]2CNC[C@@H](C2)C1 | > 5 | > 5 | > 10 | 0.0551 | inactive | inactive | inactive | inactive | inactive | inactive | Active | inactive | Active | inactive
O=C(/C=C/c1cccc(Cl)c1)N1C[C@@H]2CNC[C@@H](C2)C1 | – | > 10 | – | 0.0237 | inactive | inactive | inactive | – | inactive | inactive | – | – | Active | –
O=C(Cc1c(F)c(F)c(F)c(F)c1F)N1C[C@@H]2CNC[C@@H](C2)C1 | – | – | – | > 5 | – | – | – | – | – | – | – | – | – | –
O=C(/C=C/c1cccnc1)N1C[C@@H]2CNC[C@@H](C2)C1 | > 1 | > 1 | > 5 | 0.0326 | inactive | inactive | inactive | inactive | inactive | inactive | Active | inactive | Active | inactive
O=C(C#Cc1ccccc1)N1C[C@@H]2CNC[C@@H](C2)C1 | > 1 | > 5 | > 1 | 0.0109 | inactive | inactive | inactive | – | inactive | inactive | – | – | Active | –
COc1ccccc1C#CC(=O)N1C[C@@H]2CNC[C@@H](C2)C1 | > 1 | > 1 | > 5 | 0.242 | – | – | – | – | – | – | – | – | – | –
O=c1c(-c2cccnc2)ccc2n1C[C@@H]1CNC[C@H]2C1 | – | – | > 5 | – | – | – | – | – | – | – | – | – | – | –
Cc1cc(CC(=O)N2C[C@@H]3CNC[C@@H](C3)C2)on1 | > 1 | > 1 | – | 0.0469 | inactive | – | – | inactive | inactive | inactive | Active | inactive | – | inactive
O=C(/C=C/c1cccs1)N1C[C@@H]2CNC[C@@H](C2)C1 | 2 | > 10 | – | 0.0969 | – | – | – | – | – | – | – | – | – | –
COc1ccccc1/C=C/C(=O)N1C[C@@H]2CNC[C@@H](C2)C1 | – | – | > 10 | 0.172 | – | – | – | – | – | – | – | – | – | –
O=C(/C=C/c1ccc(F)cc1)N1C[C@@H]2CNC[C@@H](C2)C1 | > 5 | > 5 | > 10 | 0.0207 | inactive | – | inactive | – | inactive | inactive | – | – | Active | –
O=C(/C=C/c1ccsc1)N1C[C@@H]2CNC[C@@H](C2)C1 | – | > 10 | – | 0.0571 | inactive | inactive | inactive | – | inactive | inactive | – | – | Active | –
COc1cc(CCC(=O)N2C[C@@H]3CNC[C@@H](C3)C2)cc(OC)c1OC | > 5 | > 10 | – | 0.233 | – | – | – | – | – | – | – | – | – | –
O=C(Cc1ccccc1)N1C[C@@H]2CNC[C@@H](C2)C1 | – | > 10 | – | 0.0576 | inactive | inactive | inactive | inactive | inactive | inactive | Active | inactive | Active | inactive
O=C(c1ccc(-c2ccccc2)cc1)N1C[C@@H]2CNC[C@@H](C2)C1 | 1.09 | – | – | – | – | – | – | – | – | – | – | – | – | –
O=C(C#Cc1cccc(F)c1)N1C[C@@H]2CNC[C@@H](C2)C1 | > 1 | > 1 | > 5 | 0.0071 | – | – | – | – | – | – | – | – | – | –
O=C(/C=C/c1cccc(Br)c1)N1C[C@@H]2CNC[C@@H](C2)C1 | – | > 10 | – | 0.0246 | – | – | – | – | – | – | – | – | – | –

Structure (SMILES) | Ki [1] [µM] | Ki [2] [µM] | Ki [3] [µM] | Ki [4] [µM] | inhibition [5] | Activity [6] | Activity [7] | Activity [8] | inhibition [9] | Activity [10] | Activity [11] | Activity [12] | Activity [13] | Activity [14]
O=C(c1csc(-c2ccncc2)n1)N1C[C@@H]2CNC[C@@H](C2)C1 | – | – | – | > 1 | – | – | – | – | – | – | – | – | – | –
O=c1c(-c2ccc3c(c2)OCO3)ccc2n1C[C@@H]1CNC[C@H]2C1 | > 10 | > 10 | > 10 | 0.11 | – | – | – | – | – | – | – | – | – | –
O=C(/C=C/c1cccc([N+](=O)[O-])c1)N1C[C@@H]2CNC[C@@H](C2)C1 | > 1 | – | > 10 | 0.0389 | – | – | – | – | – | – | – | – | – | –
O=C(/C=C/c1cccc2ccccc12)N1C[C@@H]2CNC[C@@H](C2)C1 | > 5 | > 1 | > 5 | 0.297 | – | – | – | – | – | – | – | – | – | –
COc1cccc(C#CC(=O)N2C[C@@H]3CNC[C@@H](C3)C2)c1 | > 1 | > 1 | > 5 | 0.0063 | – | – | – | – | – | – | – | – | – | –
O=C(COc1ccccc1Cl)N1C[C@@H]2CNC[C@@H](C2)C1 | > 5 | > 5 | > 5 | 0.548 | – | – | – | – | – | – | – | – | – | –
O=c1c(-c2ccncc2)ccc2n1C[C@@H]1CNC[C@H]2C1 | – | > 10 | > 10 | 0.0039 | – | – | – | – | – | – | – | – | – | –
O=C(C#Cc1cccc2ccccc12)N1C[C@@H]2CNC[C@@H](C2)C1 | > 1 | > 1 | > 5 | 0.046 | – | – | – | – | – | – | – | – | – | –
O=C(CCc1ccccc1)N1C[C@@H]2CNC[C@@H](C2)C1 | 0.396 | > 10 | – | 0.0525 | inactive | inactive | inactive | inactive | inactive | inactive | Active | inactive | Active | inactive
O=c1cccc2n1C[C@@H]1CNC[C@H]2C1 [CYTISINICLINE] | 0.018 | 0.261 | 1.3 | – | – | – | – | – | – | – | – | – | – | –
O=c1c(-c2ccccc2)ccc2n1C[C@@H]1CNC[C@H]2C1 | > 10 | > 10 | > 10 | 0.128 | – | – | – | – | – | – | – | – | – | –
COc1ccc(/C=C/C(=O)N2C[C@@H]3CNC[C@@H](C3)C2)cc1 | – | – | – | 0.0396 | inactive | inactive | inactive | inactive | inactive | inactive | Active | inactive | Active | inactive
O=C(Cc1ccc2ccccc2c1)N1C[C@@H]2CNC[C@@H](C2)C1 | > 1 | > 1 | > 5 | 0.0102 | inactive | inactive | inactive | – | inactive | inactive | – | – | Active | –
O=C(c1ccccc1)N1C[C@@H]2CNC[C@@H](C2)C1 | > 5 | – | > 10 | – | – | – | – | – | – | – | – | – | – | –
COc1ccc(C#CC(=O)N2C[C@@H]3CNC[C@@H](C3)C2)cc1 | > 1 | > 1 | > 5 | 0.0078 | – | – | – | – | – | – | – | – | – | –
O=C(/C=C/c1ccco1)N1C[C@@H]2CNC[C@@H](C2)C1 | > 1 | > 1 | > 5 | 0.288 | – | – | – | – | – | – | – | – | – | –
O=C(CCc1cccnc1)N1C[C@@H]2CNC[C@@H](C2)C1 | > 5 | > 5 | > 5 | 0.039 | inactive | inactive | inactive | – | inactive | inactive | – | – | Active | –
